High-throughput results deposited in PubChem by several laboratories.
An excerpt weighted towards active compounds, which were near 27% of everything screened.
CYP2C19 act – increases human CYP2C19 enzyme activity | P33261 | recombinant CYP2C19, luciferin-H EGE luminescence; hits give high values; 0 = fully inhibited enzyme, 1 = untreated enzyme | activation factor at 5 µM | 96,000 tested, under 10 active;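 active means activation factor of at least 2 at 5 µM in the primary screen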
Target sequence (P33261 whole entry, looked up): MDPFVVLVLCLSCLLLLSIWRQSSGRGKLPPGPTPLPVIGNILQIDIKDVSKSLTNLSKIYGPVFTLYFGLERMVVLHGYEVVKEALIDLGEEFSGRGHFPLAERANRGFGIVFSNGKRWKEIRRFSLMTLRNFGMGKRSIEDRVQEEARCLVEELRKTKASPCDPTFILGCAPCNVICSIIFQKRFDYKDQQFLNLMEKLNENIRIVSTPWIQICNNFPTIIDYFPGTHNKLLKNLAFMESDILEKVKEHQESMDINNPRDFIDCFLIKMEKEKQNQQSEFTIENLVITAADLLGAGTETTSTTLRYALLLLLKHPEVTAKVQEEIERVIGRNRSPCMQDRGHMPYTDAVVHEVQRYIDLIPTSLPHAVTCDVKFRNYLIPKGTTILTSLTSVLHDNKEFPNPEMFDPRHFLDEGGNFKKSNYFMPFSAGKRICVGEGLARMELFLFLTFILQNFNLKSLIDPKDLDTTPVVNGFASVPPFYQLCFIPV
CYP2C9 inhib – blocks human cytochrome P450 2C9; 96,000 compounds, 20% hits; AID 777; CYP2C9 Supersomes, luciferin-H conversion, luminescence; P11712; inhibition, % at 5 µM;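 active means blocking of liver enzyme CYP2C9 beyond about 50% at 5 µM, limit read from the data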
CYP2C19 inhib – human CYP2C19 inhibition. 96,000 compounds, 21% hits. inhibition, % at 5 µM. CYP2C19 Supersomes, luciferin-H EGE luminescence, 30 min;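 active means CYP2C19 inhibition above a set limit at 5 µM in the primary screen, cut at about 50% in these data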
CYP2C9 activ – increases human cytochrome P450 2C9 activity | P11712 | recombinant CYP2C9, luciferin-H conversion, luminescence; hits give high values; factor 1 = untreated enzyme, 0 = blocked | activation factor at 5 µM | 96,000 compounds, 1.4% hits | AID 1024;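 active means activation factor of 2 or more for CYP2C9 at a 5 µM dose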
Cav3 T inh – blocks human Cav3.2 T-type calcium channel | Cav3.2-expressing cells, Fluo-4 calcium fluorescence FDSS; hits give low values | B-score at 10 µM | 100,000 compounds, 4% hits;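 active means single-dose well whose peak fluorescence ratio is a statistical outlier from its plate by either plate-standardised score or position-corrected B-score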
Rev-RRE block – inhibitors of HIV-1 Rev-RRE RNA interaction | P05866 | Rev peptide-RRE RNA binding, FRET | inhibition, % at 8 µM | AID 704 | 97,000 compounds, 0.79% hits;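 active means inhibition above the screen-wide mean plus 3 SD, cut at about 35% in these data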
Target sequence (P05866 whole entry, looked up): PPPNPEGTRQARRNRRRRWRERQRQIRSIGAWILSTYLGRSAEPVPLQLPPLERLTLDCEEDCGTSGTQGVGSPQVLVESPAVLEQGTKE
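Test system – labelled RRE RNA duplex and labelled Rev peptide · Signal – fluorescein-to-Cy5 FRET, 480 nm excitation · Evaluation – % inhibition of FRET ratio versus controls · Benchmarks – DMSO low control, neomycin B high control · Incubation – 5 min RNA-compound premix plus 15 min binding step, 25 °C · Medium – HEPES pH 7.5 salt buffer with EDTA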
Hits are given with their value; - = inactive; . = not tested or not shown; [ ] = dose if it differs, or a comment.

SMILES | CYP2C19 act | CYP2C9 inhib | CYP2C19 inhib | CYP2C9 activ | Cav3 T inh | Rev-RRE block
CC(=O)c1cnc(Nc2nc(C)c3cccc(C)c3n2)nc1C | - | - | - | - | . | .
C=CCn1c2ccccc2c2nnc(SCN3C(=O)c4ccccc4C3=O)nc21 | - | 79 | 90 | - | - | -
Cn1nc(C(F)(F)F)c2cc(NC(=O)OCc3ccc(F)cc3)sc21 | - | - | 52 | 2.5 | - | -
O=C(c1ccco1)N1C(=O)c2cccc3cccc1c23 | - | - | - | 3.8 | - | -
COc1ccc(NC(=O)C2Cc3ccccc3C(=O)O2)cc1 (configuration not stated) | . | . | . | . | - | .
O=C1CCCCCN1C(=O)c1cccc(C(=O)N2CCCCCC2=O)c1 | - | - | - | - | - | -
Cc1ccc(Sc2cc(Cl)nc(N)n2)cc1 | - | - | - | - | - | -
O=C1NCCN1C(=O)c1ccco1 | - | - | - | - | - | -
CCOC(=O)c1c(C)[nH]c(C(=O)COC(=O)c2oc3ccc(OC)cc3c2C)c1C | - | - | - | - | - | .
C=CCn1c(CCCNC(=O)CCC)nc2ccccc21 | . | . | . | . | - | -
CCS(=O)(=O)CCSc1nc2ccccc2s1 | - | - | 72 | - | - | -
O=C(NCc1cccs1)[C@@H]1CSC2c3ccccc3C(=O)N21 (some centres not stated) | - | 72 | 75 | - | - | -
O=C(CSc1ncc(-c2ccccc2)[nH]1)Nc1cccc(O)c1 | - | - | 62.4 | - | - | -
N#Cc1c2n(c3c(-c4ccccc4)ncnc13)CCC2 | - | - | - | - | - | -
COc1cc(S(=O)(=O)NC2CCCC2)c(OC)cc1Cl | - | - | 99 | - | - | -
COC(=O)CSc1nc(N2CCOCC2)c2c(c1C#N)CC(C)(C)N(C)C2 | - | 56.4 | - | - | - | -
CCC(Oc1nc2ccccc2nc1-c1ccccc1NC(C)=O)C(=O)c1ccccc1 (configuration not stated) | - | 53 | - | - | - | -
Cn1c(=O)c2[nH]c(CN(Cc3ccccc3)Cc3ccccc3)nc2n(C)c1=O | - | 81 | - | - | . | -
COc1ccc(O)c(C(=O)c2cc(C#N)c(=O)n(CC3CCCO3)c2)c1 (configuration not stated) | - | - | - | - | - | -
O=S(=O)(Cc1ccccc1Cl)Nc1ccccn1 | - | - | - | - | - | -
COc1cc(C(=O)OCC(=O)NC2CCCC2)cc(NC(=O)c2ccco2)c1OC | - | 73 | 78 | - | - | -
O=C(Nc1ccccc1)c1c(F)cccc1F | - | - | - | - | - | -
CC1CCN(C(=O)Cn2cc(C(=O)C3CC3)c3ccccc32)CC1 | . | . | . | . | - | -
CCC(CC)C(=O)Nc1c2c(nn1-c1ccc(OC)cc1)CS(=O)C2 (configuration not stated) | - | - | - | - | - | -
C=CCn1c(Cc2nc3ccc(Cl)cc3[nH]2)n[nH]c1=S | - | - | 98 | - | - | -
SMILES | CYP2C19 act | CYP2C9 inhib | CYP2C19 inhib | CYP2C9 activ | Cav3 T inh | Rev-RRE block
COc1ccc(-n2nnnc2-c2cccc(OC)c2)cc1 | - | 85 | 99 | - | - | -
Cc1ccc(C(=O)Nc2ncnc3sc4c(c23)CCCCC4)cc1 | - | - | - | - | - | -
O=C(OC1CCS(=O)(=O)c2sccc21)c1ccccc1 (configuration not stated) | - | - | 56 | - | - | -
COc1ccc(S(=O)(=O)N2CCC(C(=O)Nc3cccc(C(C)=O)c3)CC2)cc1C | - | - | 97.3 | - | - | -
Cc1ccc(S(=O)(=O)Oc2ccc(C3C4=C(CCCC4=O)OC4=C3C(=O)CCC4)cc2)cc1 | - | - | - | - | - | -
O=C(NC1C=CS(=O)(=O)C1)c1sc2ccccc2c1Cl (configuration not stated) | - | - | - | - | - | -
CC1(C)Cc2c(sc3c2c2ncnn2c2nnc(SCC(=O)NCc4ccco4)n32)CO1 | - | - | - | - | - | -
O=C(CCc1ccc(S(=O)(=O)N2CCOCC2)cc1)Oc1ccccc1 | - | - | - | - | - | -
CN1Cc2c(N3CCOCC3)nc(SCc3ccccc3)c(C#N)c2CC1(C)C | - | 90.7 | - | - | - | -
CCOC(=O)c1cncc(NC(=O)c2ccccc2)c1 | - | - | - | - | - | -
CCOC(=O)Cn1nc(-c2ccccc2)nc1-c1ccccc1 | - | - | - | - | - | -
CCCNc1nc(-c2cc(-c3ccc(Cl)cc3)on2)cc(C(C)C)n1 | . | . | . | . | - | .
CCOC(=O)C(C)Sc1cc(CS(=O)(=O)c2ccccc2)nc(-c2ccccc2)n1 (configuration not stated) | - | 95.8 | 77.0 | - | -5.79 | -
Cc1csc(SCCn2c(N3CCN(c4ccccc4)CC3)nc3c2c(=O)[nH]c(=O)n3C)n1 | - | 52 | - | - | - | -
O=C(c1ccccc1F)N1CCN(S(=O)(=O)c2ccc(S(=O)(=O)N3CCCCC3)cc2)CC1 | - | - | 80 | - | - | -
O=S(Cc1ccc(Cl)cc1)CC(O)(c1ccccc1)c1ccccc1 (configuration not stated) | - | - | 80 | - | - | -
O=C(Nc1ccc(Cl)cc1)c1cc(S(=O)(=O)N2CCOCC2)cs1 | - | - | - | - | - | -
CCCn1c2c(c(O)c(C(=O)Nc3ccc(C)cn3)c1=O)CCCC2 | . | . | . | . | . | -
Cc1ccc2cc3c(nc2c1)N(Cc1ccco1)CC3 | - | - | - | - | - | -
Cc1c(NS(=O)(=O)c2ccc3c(c2)n(C)c(=O)n3C)c(=O)n(-c2ccccc2)n1C | - | - | - | - | - | -
CSc1nnc(C)c(/C=C/Nc2ccc(F)cc2)n1 | - | - | - | - | - | 89.3[fluorescence artefact?]
COc1ccc(CCn2c(-c3ccco3)nc3ccccc3c2=O)cc1OC | - | - | 95.4 | - | - | -
COc1ccc(N2CCN(C(=O)C3CCCN(S(=O)(=O)c4cccc5cccnc45)C3)CC2)cc1 (configuration not stated) | - | - | 65 | - | - | -
O=C(c1ccco1)N1CCN(C(=O)C(Cc2ccccc2)NS(=O)(=O)c2cccs2)CC1 (configuration not stated) | - | - | - | - | - | -
Cc1ccc(-n2ncc3c(=O)n(CC(=O)NCC4CCCO4)cnc32)cc1 (configuration not stated) | - | - | - | - | - | -
SMILES | CYP2C19 act | CYP2C9 inhib | CYP2C19 inhib | CYP2C9 activ | Cav3 T inh | Rev-RRE block
S=P(c1ccc(N2CCOCC2)cc1N1CCOCC1)(N1CCOCC1)N1CCOCC1 | - | - | - | - | . | .
CN1C(=O)C2(C(C#N)=C(N)N(c3cc(Cl)cc(Cl)c3)C3=C2C(=O)CC(C)(C)C3)c2ccccc21 (configuration not stated) | - | - | - | - | - | -
Cc1cccc(C)c1OCCCN1CCCC1 | - | - | - | - | - | -
CCC(C(=O)Nc1cnccn1)c1ccccc1 (configuration not stated) | - | - | 60 | - | - | -
O=c1c2ccccc2nc(-c2ccco2)n1CCCn1ccnc1 | - | 65.1 | 69.4 | - | - | -
CC(=O)N1CCc2cc(Br)cc(S(=O)(=O)N3CCN(c4ccccn4)CC3)c21 | - | - | - | - | . | -
Cc1ccc(NC(=O)c2cc(S(=O)(=O)N3CCCCC3)cs2)cc1 | - | 68 | - | - | -4.8 | -
c1ccc(Nc2nnc(SCc3cccc4ccccc34)s2)cc1 | - | - | - | 2.1 | - | -
